Bioassay records (PubChem BioAssay)
An excerpt weighted towards active compounds, which were near 2.1% of everything screened.
Hck Nef HTS – inhibitors of human Hck kinase activated by Nef. 220,000 compounds, 0.68% hits. AID 463187. Recombinant Hck-YEEI plus Nef, Z-Lyte FRET kinase assay. inhibition, % at 20 µM;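 active = Hck-Nef kinase inhibition above about 50%, limit read from the data; inactive = inhibition below that limit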;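 note: 0% = DMSO with Hck plus Nef and 100% = Hck alone without Nef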
Tb hexokinase – T. brucei hexokinase 1 inhibition | 220,000 compounds, 0.11% hits | AID 1430 | inhibition, % at 10 µM | recombinant TbHK1, G6PDH-coupled NADH A340;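 active = inhibition of 50% or more in the single-dose primary screen; inactive = inhibition below 50%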
Runt-SMMHC FRET – inhibitors of human RUNX1 Runt domain binding to CBFb-SMMHC. Cerulean-Runt/Venus-CBFb-SMMHC FRET ratio 530/480, 1 h. inhibition, % at 20 µM. 220,000 compounds, 0.74% hits;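 active = mean inhibition across duplicate retests at 20 µM reaching about 50%, limit read from the data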;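 note: 0% = DMSO wells and 100% = wells with excess untagged CBFb-SMMHC; inhibitors lower the FRET ratio by blocking Runt binding to CBFb-SMMHC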
Runt-CBFb FRET – inhibitors of human RUNX1 Runt domain binding to CBFb; inhibition, % at 20 µM; Cerulean-Runt/Venus-CBFb FRET ratio 530/480, 1 h; 220,000 compounds, 0.46% hits; Q01196+Q13951;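 active = inhibition over about 50% at 20 µM in the single-dose screen, limit read from the data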;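 note: 0% = DMSO wells and 100% = excess unlabeled CBFb competitor control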
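Doses: 20 µM compound in 1% DMSO | Material: Cerulean-labeled Runt domain protein | Amount: Each fluorescent fusion protein 100 nM | Schedule: Two 1 h room-temperature incubations shielded from light | Measured by: FRET fluorescence | Evaluation: Loss of energy transfer signal | Controls: Unlabeled CBFb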
p97 inhibitor – inhibitors of human p97 ATPase. P55072. recombinant p97 ATPase, Kinase-Glo ATP luminescence, 3 h. inhibition, % at 8 µM. 220,000 compounds, 0.42% hits. AID 1481; in the data active = inhibition above about 15%;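 note: 0% = DMSO vehicle and 100% = wells lacking enzyme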
Target sequence (P55072 whole entry, looked up): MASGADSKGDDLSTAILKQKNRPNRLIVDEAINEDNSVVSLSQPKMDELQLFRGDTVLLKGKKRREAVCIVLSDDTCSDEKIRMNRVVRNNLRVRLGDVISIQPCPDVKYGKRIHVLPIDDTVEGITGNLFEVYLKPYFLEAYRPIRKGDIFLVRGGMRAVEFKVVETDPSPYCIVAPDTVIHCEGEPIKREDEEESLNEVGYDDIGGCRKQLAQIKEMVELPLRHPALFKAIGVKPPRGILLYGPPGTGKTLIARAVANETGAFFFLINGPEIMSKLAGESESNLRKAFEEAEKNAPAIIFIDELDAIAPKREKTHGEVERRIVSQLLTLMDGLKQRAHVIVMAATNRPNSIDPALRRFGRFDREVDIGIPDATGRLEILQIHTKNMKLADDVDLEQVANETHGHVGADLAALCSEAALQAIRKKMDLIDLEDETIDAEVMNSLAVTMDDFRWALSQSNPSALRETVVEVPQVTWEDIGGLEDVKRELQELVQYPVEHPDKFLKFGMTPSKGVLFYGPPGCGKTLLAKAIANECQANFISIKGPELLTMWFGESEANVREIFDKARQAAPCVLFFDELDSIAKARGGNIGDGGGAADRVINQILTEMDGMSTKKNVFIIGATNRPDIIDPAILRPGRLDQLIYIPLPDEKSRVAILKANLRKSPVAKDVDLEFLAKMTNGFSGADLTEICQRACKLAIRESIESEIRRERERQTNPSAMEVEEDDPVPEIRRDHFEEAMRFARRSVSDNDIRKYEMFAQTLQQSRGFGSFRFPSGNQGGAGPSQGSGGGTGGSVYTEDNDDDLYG
RanGTP-Impb inh – inhibitors of RanGTP-importin-beta interaction, primary screen, biochemical, FRET, CFP-Ran, YFP-importin-beta, homogeneous. cell-free CFP-Ran/YFP-importin-beta FRET ratio. inhibition, % (no concentration beside the values). 300,000 compounds, 1.1% hits. AID 2216;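 active = more than half of the replicate wells show a fall in the fluorescence ratio signal beyond about 16%, limit read from the data, passing the limit was not always enough; inconclusive = exactly half of the replicate wells pass the set limit; inactive = fewer than half of replicates pass the limit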;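 note: 0% = DMSO wells and 100% = Ran loaded with GDP instead of GTP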
Hck Nef conf – confirmation of Hck-Nef kinase inhibitors; shares compounds with Hck Nef HTS; Recombinant Hck-YEEI:Nef, Z-Lyte FRET kinase assay; calls only at 10 µM; 1,300 compounds, 28% hits;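 active = average inhibition of at least 50%, with Z-scores no higher than 3 in both the phospho-tyrosine peptide and fluorescence counterscreens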
Active calls of the source: *; i = inactive; ? = inconclusive; · = no result shown; + = active, no number.

SMILES	Hck Nef HTS	Tb hexokinase	Runt-SMMHC FRET	Runt-CBFb FRET	p97 inhibitor	RanGTP-Impb inh	Hck Nef conf
CCN(Cc1cnn(C)c1)C(=O)CC1C(=O)NCCN1Cc1cccc(OC)c1OC (stereo unspecified)	-3.1	1.9	0.6	1.5	0.2	-0.5	·
N#Cc1ccc(OCC(=O)n2cc(C(=O)c3cc(Cl)cc(Cl)c3O)cn2)cc1	13.5	6.3	-29.4	-6.9	0.3	1.2	·
COc1cc2nc3c4ccccc4n(CC#N)c3nc2cc1OC	2.1	-10.8	51.4*	20.7	4.6	9.4	·
Cc1ccc(-c2cc(-c3ccccc3)c3c(N)c(S(C)(=O)=O)sc3n2)cc1	1.6	-16.2	89.0*	39.6	0.8	-4.2	·
CCCNC(=O)c1ccccc1NC(=O)c1ccc2c(c1)NC(=O)C(C)S2 (stereo unspecified)	·	·	·	·	·	-0.7	·
NS(=O)(=O)c1ccc(NC(=O)/C=C/c2cn(-c3ccccc3)nc2-c2cccc(Cl)c2)cc1	89.6*	-18.0	-13.4	-2.7	3.1	4.1	i
COc1ccc(CCn2c(SCC(=O)Nc3cc(C)on3)nc3ccsc3c2=O)cc1OC	65.0*	-13.4	1.2	-2.3	3.1	·	i
O=C(O)CCC(=O)NNc1ncnc2ccccc12	52.4*	-16.4	-6.9	2.8	2.5	1.9	i
COc1cc(/C=C/c2sc3ccccc3[n+]2CCCS(=O)(=O)[O-])ccc1O	65.3*	-7.2	-232.6	-94.8	-9.2	-120.1	i
O=Cc1cc(N=Nc2ccccc2Cl)ccc1O	56.6*	-16.4	-2.8	-5.3	8.2	-4.4	+
O=C(Nc1ccc2[nH]c(=O)[nH]c2c1)c1ccc(Cl)c(Cl)c1	-6.9	-0.5	0.1	0.3	-2.0	-12.6	·
COc1cccc(C(c2c(C)[nH]n(-c3ccccc3)c2=O)c2c(C)[nH]n(-c3ccccc3)c2=O)c1O	·	·	·	·	·	2.2	·
COc1cc2ncnc(NCc3ccc(C)o3)c2cc1OC	78.3*	-1.9	9.3	13.4	1.7	3.2	i
Cc1ccsc1/C=N\Nc1cn[nH]c(=O)c1Cl	73.8*	-60.3	-4.9	0.7	3.4	-0.6	+
Cc1nc2ccc(NC(=O)N3CCCCC3)cc2nc1C	4.1	-9.0	-21.6	-6.9	-0.8	-15.0	·
CCc1noc(C)c1C(=O)Nc1cc(S(=O)(=O)N2CCOCC2)ccc1N1CCN(CC)CC1	·	·	·	·	·	-0.9	·
CC(C(=O)Nc1ccccc1-c1ccccc1)N1CCCCC1 (stereo unspecified)	-20.7	3.5	0.0	0.6	0.4	1.6	·
CC(=O)Nc1ccc(/C=N/NC(=O)c2cccc(S(=O)(=O)N3CCOCC3)c2)cc1	5.4	-23.8	2.9	0.0	1.9	-0.8	·
O=C(Cc1ccccc1)Nc1ccc2c(c1)CCC2	-2.0	0.5	-3.4	-0.5	0.3	-3.6	·
Fc1c(CSC(=S)N2CCOCC2)cccc1CSC(=S)N1CCOCC1	10.7	17.8	4.0	1.5	-0.5	8.2	·
CCC(C)NC(=O)NC1C(NC(=O)NC(C)CC)N(C)C(=O)N1C (stereo unspecified)	0.4	3.4	-1.3	-0.7	5.1	0.5	·
CC/C(C)=N/Nc1nc(-c2cc3cccc(OC)c3oc2=O)cs1	57.2*	-24.1	-13.9	10.6	11.6	0.3	i
Cc1ccc(Cn2nnnc2CN2CCC(NC(=O)C(C)(C)C)CC2)cc1	17.4	-3.3	·	·	3.6	?	·
COc1ccccc1N1CCN(S(=O)(=O)c2c(C)[nH]c(C)c2C(=O)N2CCCCC2)CC1	·	·	·	·	·	23.0*	·
CC(C)(C)c1cc(C(=O)NCC(=O)OCC(=O)c2cccc([N+](=O)[O-])c2)cc(C(C)(C)C)c1	5.8	28.5	-1.2	-4.8	3.7	32.3*	·
CC(C(=O)O)N1C(=O)/C(=C/C=C/c2ccco2)SC1=S (stereo unspecified)	68.9*	30.4	3.6	·	11.4	-11.6	·
CCCCC(CC)Cn1c2nc3ccccc3nc2c2c(=N)oc(C)nc21 (stereo unspecified)	57.2*	10.0	-4.6	-1.9	3.9	-1.4	i
COC(=O)CSc1[nH]c2ccc(F)cc2c1[N+](=O)[O-]	10.0	-23.7	-23.0	-1.9	7.1	4.9	·
COc1cccc(C2Nc3ccccc3NC3=C2C(=O)CC(C)(C)C3)c1 (stereo unspecified)	·	·	·	·	·	-4.0	·
